Active and inactive are the calls of the source. The rule behind the calls is not given here.
Tests used:
NALM-6 [1] = assay: Induction of apoptosis in human NALM6 cells assessed as viable cells at 20 uM after 12 hrs by Annexin-V/FITC propidium iodide staining based flow cytometric analysis (reference value: 92.11%); type: functional; conditions: NALM-6, 12 h, read-out: Activity
NALM-6 [2] = assay: Induction of apoptosis in human NALM6 cells assessed as late apoptotic cells at 20 uM after 12 hrs by Annexin-V/FITC propidium iodide staining based flow cytometric analysis (reference value: 0.45%); type: functional
NALM-6 [3] = assay: Induction of apoptosis in human NALM6 cells assessed as early apoptotic cells at 20 uM after 12 hrs by Annexin-V/FITC propidium iodide staining based flow cytometric analysis (reference value: 7.40%); type: functional
HL-60 [4] = assay: Cytotoxicity against human HL60 cells assessed as reduction in cell viability up to 200 uM after 48 hrs by MTT assay; type: functional, cell-based; conditions: Homo sapiens, HL-60, 48 h; read-out: IC50
Method in brief: (§1)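 Cells (7x10^4/well) in RPMI-1640 with 10% FBS, 37 °C, 5% CO2; exposed to compound dilutions 0–200 µM (medium with 10% FBS, 0.4% DMSO) for 48 h. MTT added, 3 h at 37 °C, formazan dissolved in DMSO, absorbance 540 nm. IC50 from concentration–response; means ± standard deviation of three independent experiments.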

NALM-6 [5] = assay: Cytotoxicity against human NALM6 cells assessed as cell growth inhibition at 20 uM after 96 hrs by trypan blue dye exclusion assay relative to control; type: functional; conditions: NALM-6, 96 h, read-out: GI
Method in brief: (§2)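 Nalm6 at 1x10^4 or HL60 at 1.5x10^4 cells per well exposed to 20 µM; DMSO (0.4% v/v) as control. Viable cells counted by trypan blue exclusion on a hemocytometer at 0, 24, 48, 72 and 96 h; growth inhibition relative to control.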

NALM-6 [6] = assay: Induction of apoptosis in human NALM6 cells assessed as viable cells at 20 uM after 24 hrs by Annexin-V/FITC propidium iodide staining based flow cytometric analysis (reference value: 90.10%); type: functional; conditions: NALM-6, 24 h, read-out: Activity
Jurkat = assay: Cytotoxicity against human Jurkat cells assessed as reduction in cell viability up to 200 uM after 48 hrs by MTT assay; type: functional, cell-based; conditions: Homo sapiens, Jurkat, 48 h; read-out: IC50; method in brief: as §1
NALM-6 [7] = assay: Induction of apoptosis in human NALM6 cells assessed as late apoptotic cells at 20 uM after 24 hrs by Annexin-V/FITC propidium iodide staining based flow cytometric analysis (reference value: 1.68%); type: functional
NALM-6 [8] = assay: Induction of autophagy in human NALM6 cells at 20 uM after 24 hrs by acridin orange staining based fluorescence microscopy; type: functional, cell-based
Method in brief: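 Nalm6 (7x10^4/well) exposed 24 h to 20 µM or 0.4% DMSO, washed in PBS, stained with 1 µM acridine orange at 37 °C for 15 min, washed, resuspended in PBS; autophagosomes (red fluorescence) viewed by fluorescence microscopy; three experiments.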

Homo sapiens = species: Homo sapiens; assay: Inhibition of SRPK in human NALM6 cells assessed as decrease in RON mRNA expression level at 20 uM after 24 hrs by qRT-PCR analysis; type: cell-based
Method in brief: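 Nalm6 given 20 µM for 24 h with 0.4% DMSO control; mRNA isolated with Tri Reagent, quantified spectrophotometrically, integrity checked on 1% agarose, then RT-PCR for target transcripts; one representative of three experiments.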

NALM-6 [9] = assay: Induction of apoptosis in human NALM6 cells assessed as necrotic cells at 20 uM after 12 hrs by Annexin-V/FITC propidium iodide staining based flow cytometric analysis (reference value: 0.04%); type: functional
NALM-6 [10] = assay: Effect on SRPK2 expression level in human NALM6 cells at 20 uM after 24 hrs by Western blot analysis; type: functional, cell-based
Method in brief: (§3)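 Nalm6 treated 24 h at 20 µM (DMSO vehicle control), lysed at 2x10^7 cells/mL in PBS with 1% NP40, 1 mM EDTA, 150 mM NaCl, 10 mM Tris pH 7.4 plus protease/phosphatase inhibitors; on ice 10 min, sonicated, spun 15000 xg; SDS-PAGE, PVDF, milk block overnight, primary and secondary antibody 2 h each; representative of three.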

NALM-6 [11] = assay: Induction of apoptosis in human NALM6 cells assessed as early apoptotic cells at 20 uM after 24 hrs by Annexin-V/FITC propidium iodide staining based flow cytometric analysis (reference value: 8.22%); type: functional
NALM-6 [12] = assay: Antiproliferative activity against human NALM6 cells at 20 uM by trypan blue dye exclusion assay; type: functional, cell-based; conditions: TDE = time-dependent effect; method in brief: as §2
HL-60 [13] = assay: Antiproliferative activity against human HL60 cells at 20 uM by trypan blue dye exclusion assay; type: functional, cell-based; conditions: TDE = time-dependent effect; method in brief: as §2
NALM-6 [14] = assay: Cytotoxicity against human NALM6 cells assessed as reduction in cell viability up to 200 uM after 48 hrs by MTT assay; type: functional, cell-based; conditions: Homo sapiens, NALM-6, 48 h; read-out: IC50; method in brief: as §1
NALM-6 [15] = assay: Effect on actin expression level in human NALM6 cells at 20 uM after 24 hrs by qRT-PCR analysis; type: ADME, cell-based; conditions: nalm-6, 24 h
PBMC = assay: Cytotoxicity against PHA-stimulated human PBMC assessed as reduction in cell viability at 25 uM after 48 hrs by MTT assay; type: cell-based
Method in brief: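 Primary peripheral blood mononuclear cells seeded 1x10^5/well in complete RPMI; treated with 25 µM for 48 h. Viability by MTT (3 h, 37 °C, DMSO solubilization, 540 nm), vehicle taken as 100% viability; triplicate experiments, means ± standard deviation.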

NALM-6 [16] = assay: Synergistic cytotoxicity against human NALM6 cells assessed as reduction in cell viability by measuring combination index at 1.5 uM after 48 hrs in presence of 0.5 nM vincristine by MTT assay; type: functional
NALM-6 [17] = assay: Induction of apoptosis in human NALM6 cells assessed as necrotic cells at 20 uM after 24 hrs by Annexin-V/FITC propidium iodide staining based flow cytometric analysis (reference value: 0%); type: functional
NALM-6 [18] = assay: Effect on SRPK1 expression level in human NALM6 cells at 20 uM after 24 hrs by Western blot analysis; type: functional, cell-based; method in brief: as §3
NALM-6 [19] = assay: Effect on actin expression level in human NALM6 cells at 20 uM after 24 hrs by Western blot analysis; type: ADME, cell-based; conditions: nalm-6, 24 h; method in brief: as §3
HL-60 [20] = assay: Cytotoxicity against human HL60 cells assessed as cell growth inhibition at 20 uM after 96 hrs by trypan blue dye exclusion assay relative to control; type: functional; conditions: HL-60, 96 h, read-out: GI; method in brief: as §2
NALM-6 [21] = assay: Synergistic cytotoxicity against human NALM6 cells assessed as reduction in cell viability by measuring combination index at 3 uM after 48 hrs in presence of 1 nM vincristine by MTT assay; type: functional

Compound: O=C(Nc1cc(C(F)(F)F)ccc1Nc1ccc(Br)cc1)c1ccccc1
- viability at 20 µM (NALM-6 [1]): 85.9%
- Activity (NALM-6 [2]): 0.52%
- Activity (NALM-6 [3]): 13.53%
- IC50 (HL-60 [4]): 11.8 µM
- inhibition of growth at 20 µM (NALM-6 [5]): 72%
- viability at 20 µM (NALM-6 [6]): 73.2%
- IC50 (Jurkat): 33.8 µM
- Activity (NALM-6 [7]): 2.01%
- Activity (NALM-6 [8]): Active
- inhibition (Homo sapiens): Active
- Activity (NALM-6 [9]): 0.02%
- Activity (NALM-6 [10]): inactive
- Activity (NALM-6 [11]): 24.73%
- Activity (NALM-6 [12]): Tde
- Activity (HL-60 [13]): Tde
- IC50 (NALM-6 [14]): 6 µM
- Activity (NALM-6 [15]): Non-Toxic
- Activity (PBMC): Non-Toxic
- CI (NALM-6 [16]): 0.56
- Activity (NALM-6 [17]): 0.01%
- Activity (NALM-6 [18]): inactive
- Activity (NALM-6 [19]): Non-Toxic
- inhibition of growth at 20 µM (HL-60 [20]): 48%
- CI (NALM-6 [21]): 1.05

From ChEMBL document CHEMBL4020718, “Trifluoromethyl arylamides with antileukemia effect and intracellular inhibitory activity over serine/arginine-rich protein kinases (SRPKs)” (Eur J Med Chem, 2017)
